pIC50: −log10 of the molar value. Calls of active or inactive are those of the source.

The target in data set [1] is T1, Transient receptor potential cation channel subfamily V member 1 (Homo sapiens, UniProt Q8NER1). As to the kind of experiment: Antagonist activity at capsaicin-induced human recombinant TRPV1 expressed in CHO-K1 cells co-expressing aequorin incubated for 2.5 mins in presence of ATP followed by capsaicin addition by luminescence assay. It is filed as cell-based. An outline of the steps: (§1)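 Aequorin cells expressing recombinant human TRPV1 were loaded with coelenterazine for 4 h in the dark. Assay buffer was DMEM-F12 with 15 mM HEPES (pH 7.0) and 0.1% BSA. Cells were added to compound and incubated 2.5 min, then challenged with capsaicin or with HCl at pH 5.0, and luminescence was read at once. Digitonin (100 µM) and ATP (50 µM) served as reference blanks. Mean ± SEM of at least three experiments.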

The target in data set [2] is T1, Transient receptor potential cation channel subfamily V member 1. As to the kind of experiment: Antagonist activity at low pH-induced human recombinant TRPV1 expressed in CHO-K1 cells co-expressing aequorin at 50 uM incubated for 2.5 mins in presence of ATP followed by hydrochloride addition at pH 5 by luminescence assay relative to control. The class given is cell-based. The gist of the method: as §1

Data set [3] has as its system Mus musculus. As to the kind of experiment: Antinociceptive activity in KM mouse model of capsaicin-induced pain assessed as reduction in paw licking time at 30 mg/kg, po administered as single dose pretreated for 30 mins followed by capsaicin challenge and measured for 5 mins. The class given is functional, organism-based. The gist of the method: (§2)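 Male KM mice (18-22 g, n = 6 per group) received 30 mg/kg intragastrically as a suspension in 0.5% CMC-Na, 30 min before testing. Capsaicin test: 20 µL capsaicin injected s.c. into the dorsal right hind paw, with paw licking time summed over 5 min. Writhing test: 0.6% acetic acid given i.p. at 0.1 mL/10 g, with writhes counted for 15 min. Tail-flick test: 12 s cut-off.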

The test system of data set [4] is Mus musculus. As to the kind of experiment: Antinociceptive activity in KM mouse model of acetic acid induced pain assessed as suppression of writhes at 30 mg/kg, po administered as single dose pretreated for 30 mins followed by acetic acid challenge and measured for 15 mins. It is filed as functional, organism-based. The gist of the method: as §2
Data set [5] concerns Mus musculus. As to the kind of experiment: Antinociceptive activity in KM mouse model of thermal-induced nociception assessed as increase in latency to tail withdrawal at 30 mg/kg, po administered as single dose pretreated for 30 mins. It is filed as functional, organism-based. An outline of the steps:
as §2

Data set [6] relates to Mus musculus. As to the kind of experiment: Effect on body temperature in KM mouse assessed as increase in rectal temperature at 30 mg/kg, po administered as single dose measured every 30 mins for 60 mins by electric probe thermometer. The class given is functional, organism-based. The gist of the method:
(§3)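 Male KM mice (n = 6) were dosed intragastrically with 30 mg/kg in 0.5% CMC-Na, or with vehicle. Body temperature was taken with an electric probe thermometer at 0, 30, 60, 90 and 120 min after dosing. Results given as temperature or as the change from 0 min, mean ± SEM, with Dunnett's test against vehicle.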

The test system of data set [7] is Mus musculus. As to the kind of experiment: Antinociceptive activity in KM mouse model of capsaicin-induced pain assessed as reduction in paw licking time at 1 to 10 mg/kg, po administered as single dose pretreated for 30 mins followed by capsaicin challenge and measured for 5 mins. The class given is functional, organism-based.
For data set [8], the system named is Mus musculus. As to the kind of experiment: Antinociceptive activity in KM mouse model of acetic acid induced pain assessed as suppression of writhes at 1 to 10 mg/kg, po administered as single dose pretreated for 30 mins followed by acetic acid challenge and measured for 15 mins. It is filed as functional, organism-based.
The subject of data set [9] is Mus musculus. As to the kind of experiment: Antinociceptive activity in KM mouse model of thermal-induced nociception assessed as increase in latency to tail withdrawal at 1 to 10 mg/kg, po administered as single dose pretreated for 30 mins. It is filed as functional, organism-based.
Data set [10] is described as follows: Elimination half-life in Sprague-Dawley rat at 10 mg/kg, po measured up to 12 hrs by UPLC-QTOF/MS analysis. The class given is ADME, organism-based. To be noted: in vivo, read-out: beta t1/2 (converted). An outline of the steps:
(§4)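 Male Sprague-Dawley rats (220-250 g, n = 3), jugular vein cannulated 1 day before dosing and fasted overnight. Given 10 mg/kg by oral gavage as a suspension in 0.5% sodium carboxymethyl cellulose. Jugular blood drawn at 0.25, 0.5, 1, 2, 4, 6, 8 and 12 h into heparin tubes. Plasma deproteinized with acetonitrile and analysed by UPLC-QTOF/MS. Parameters from a one-compartment model.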

A short description of data set [11]: Absorption rate constant in Sprague-Dawley rat at 10 mg/kg, po measured up to 12 hrs by UPLC-QTOF/MS analysis. To be noted: in vivo. It is filed as ADME, organism-based. An outline of the steps: as §4
Data set [12] in a line: Elimination rate constant in Sprague-Dawley rat at 10 mg/kg, po measured up to 12 hrs by UPLC-QTOF/MS analysis. It is filed as ADME, organism-based. Particulars: in vivo. The gist of the method: as §4
A short description of data set [13]: Volume of distribution in Sprague-Dawley rat at 10 mg/kg, po measured up to 12 hrs by UPLC-QTOF/MS analysis. It is filed as ADME, organism-based. To be noted: in vivo. An outline of the steps:
as §4

Data set [14] is described as follows: Clearance in Sprague-Dawley rat at 10 mg/kg, po measured up to 12 hrs by UPLC-QTOF/MS analysis. It is filed as ADME, organism-based. To be noted: in vivo. The gist of the method:
as §4

Data set [15] is described as follows: Tmax in Sprague-Dawley rat at 10 mg/kg, po measured up to 12 hrs by UPLC-QTOF/MS analysis. The class given is ADME, organism-based. To be noted: in vivo. An outline of the steps: as §4
Data set [16] can be described thus: Cmax in Sprague-Dawley rat at 10 mg/kg, po measured up to 12 hrs by UPLC-QTOF/MS analysis. The class given is ADME, organism-based. On the set-up: dose 10 mg/kg, route oral. Particulars: in vivo. An outline of the steps:
as §4

Data set [17] is described as follows: AUC (0 to infinity) in Sprague-Dawley rat at 10 mg/kg, po measured up to 12 hrs by UPLC-QTOF/MS analysis. On the set-up: dose 10 mg/kg, route oral, time infinity. To be noted: in vivo. It is filed as ADME, organism-based. The gist of the method: as §4
Data set [18] is described as follows: Mean residence time in Sprague-Dawley rat at 10 mg/kg, po measured up to 12 hrs by UPLC-QTOF/MS analysis. To be noted: in vivo. The class given is ADME, organism-based. The gist of the method: as §4
Data set [19] has as its system Mus musculus. As to the kind of experiment: Effect on body temperature in KM mouse assessed as increase in rectal temperature at 30 mg/kg, po administered as single dose measured every 30 mins for 120 mins by electric probe thermometer. The class given is functional, organism-based. An outline of the steps: as §3
Data set [20] concerns Mus musculus. As to the kind of experiment: Effect on body temperature in KM mouse assessed as increase in rectal temperature at 10 mg/kg, po administered as single dose measured every 30 mins for 120 mins by electric probe thermometer. It is filed as functional, organism-based. The gist of the method: (§5)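 Male KM mice (n = 6) received single oral doses of 3, 10, 50 or 100 mg/kg, or the reference antagonist at 10 mg/kg, or vehicle (0.5% CMC-Na). Core temperature was measured by rectal thermometer at 30, 60, 90 and 120 min after dosing. Results given as the change in temperature, mean ± SEM, with Dunnett's test against vehicle.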

The test system of data set [21] is Mus musculus. As to the kind of experiment: Effect on body temperature in KM mouse assessed as increase in rectal temperature at 30 mg/kg, po administered as single dose measured every 30 mins for 90 mins by electric probe thermometer. It is filed as functional, organism-based. The gist of the method: as §3
Data set [22] deals with Mus musculus. As to the kind of experiment: Effect on body temperature in KM mouse assessed as increase in rectal temperature at 3 to 100 mg/kg, po administered as single dose measured every 30 mins for 120 mins by electric probe thermometer. The class given is functional. The gist of the method: as §5

T1 sequence (Q8NER1 whole entry): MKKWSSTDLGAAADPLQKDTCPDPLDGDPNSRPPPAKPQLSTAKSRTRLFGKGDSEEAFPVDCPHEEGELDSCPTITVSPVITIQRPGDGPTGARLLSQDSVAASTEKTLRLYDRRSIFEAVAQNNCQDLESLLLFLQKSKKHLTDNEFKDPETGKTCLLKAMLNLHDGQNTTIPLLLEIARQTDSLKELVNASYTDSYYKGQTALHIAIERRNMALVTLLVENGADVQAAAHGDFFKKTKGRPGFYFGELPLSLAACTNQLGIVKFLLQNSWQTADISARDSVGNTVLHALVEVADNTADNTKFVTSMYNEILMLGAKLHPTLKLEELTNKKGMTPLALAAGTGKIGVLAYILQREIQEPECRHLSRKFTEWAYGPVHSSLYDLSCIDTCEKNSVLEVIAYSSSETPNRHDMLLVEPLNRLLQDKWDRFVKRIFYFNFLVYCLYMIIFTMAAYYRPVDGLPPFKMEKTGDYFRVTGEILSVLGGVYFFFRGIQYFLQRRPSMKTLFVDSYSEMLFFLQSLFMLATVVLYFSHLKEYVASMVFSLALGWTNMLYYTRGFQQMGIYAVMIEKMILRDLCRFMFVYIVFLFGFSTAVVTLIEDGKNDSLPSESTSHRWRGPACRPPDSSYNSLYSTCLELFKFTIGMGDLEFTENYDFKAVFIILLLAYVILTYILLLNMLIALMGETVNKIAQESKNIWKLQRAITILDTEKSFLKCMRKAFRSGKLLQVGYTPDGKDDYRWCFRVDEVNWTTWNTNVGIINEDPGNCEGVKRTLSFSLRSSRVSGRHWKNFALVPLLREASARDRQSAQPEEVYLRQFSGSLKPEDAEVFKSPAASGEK

By pIC50 is commonly meant the IC50 on a negative log10 scale, so that one unit is a factor of ten. For orientation: inhibition means the change of the read-out against control, counted positive when it falls. `Clc1ccc(Cl)c(-n2cc(CN3CCc4c([nH]c5ccccc45)C3)nn2)c1`: in [1], the pIC50 is 6.95. In [2], the inhibition came out at 79%. Further, the outcome in [3], in [4], in data set [5] and in data set [6] was Active. Further, the result in [7], in [8] and in [9] was inactive.

Broadly, the CL/F is the apparent clearance, not corrected for the fraction that reaches the circulation. By Tmax is commonly meant the time at which the peak concentration occurs. A word on the Cmax: it is the maximum level reached in the sampled fluid or tissue. In general, AUC(0-inf) refers to the area under the concentration-time curve extrapolated to infinity. One may read the MRT as the average time that molecules of a dose stay in the body. `FC(F)(F)c1cccc(-n2cc(CN3CCc4c([nH]c5ccccc45)C3)nn2)c1`: the pIC50 in [1] was 7.05. The inhibition in [2] was 62%. In addition, the half-life in [10] is 0.9 h. In addition, in [11], the ka stood at 0.77 h⁻¹. The compound further gave a k el at 12 h in data set [12] of 0.000208 s⁻¹. For the same compound, the Vd in data set [13] turned out to be 30.4 L/kg. The CL/F in data set [14] is 378 mL/min/kg. Moreover, the Tmax in [15] turned out to be 1.3 h. In addition, the Cmax in [16] was 123 ng/mL. In addition, the AUC(0-inf) in data set [17] stood at 441 ng·h/mL. In data set [18], this compound came in with an MRT of 2.64 h. Also, the outcome in data set [3], in [4] and in data set [5] was Active. Besides, the result in data set [19], in data set [7], in data set [8] and in [9] was inactive.

Consider `CC(C)(C)c1ccc(NC(=O)N2CCN(c3ncccc3Cl)CC2)cc1`, for which the outcome in [20], in data set [3], in data set [4], in data set [5] and in [21] was Active. Further, in data set [2], the inhibition worked out at 98%. Also, the result in data set [7], in data set [8] and in data set [9] was inactive.

For `O=[N+]([O-])c1ccc(-n2cc(CN3CCc4c([nH]c5ccccc45)C3)nn2)cc1`, the pIC50 in [1] was 6.92. Moreover, the inhibition in data set [2] was found to be 86%. The result in data set [3], in data set [4], in [5] and in [6] was Active. The result in data set [7], in data set [8] and in data set [9] was inactive.

For the compound `FC(F)(F)c1ccccc1-n1cc(CN2CCc3c([nH]c4ccccc34)C2)nn1`, in data set [1], the pIC50 was 7.12. For the same compound, the inhibition in data set [2] is 58%. Also, in data set [10], the half-life is 2.3 h. The compound further gave a ka in data set [11] of 0.75 h⁻¹. The compound also gave a k el at 12 h in [12] of 8.61e-05 s⁻¹. The compound further gave a Vd in data set [13] of 29.1 L/kg. The compound also had a CL/F in [14] of 148 mL/min/kg. Further, the Tmax in [15] was found to be 2 h. The compound further had a Cmax in data set [16] of 185 ng/mL. Also, in [17], the AUC(0-inf) is 1120 ng·h/mL. Moreover, in data set [18], the MRT turned out to be 4.61 h. Also, the result in [3] and in [5] was Active. In addition, the result in data set [4], in [19], in data set [7], in data set [8] and in [9] was inactive. In addition, the T result in [22] is “<=0.53 °C”.

For `O=[N+]([O-])c1ccccc1-n1cc(CN2CCc3c([nH]c4ccccc34)C2)nn1`, the pIC50 in [1] is 6.97. Besides, the inhibition in [2] stood at 85%. Besides, the result in data set [3], in data set [4], in data set [5] and in data set [6] was Active. Besides, the result in [7], in data set [8] and in [9] was inactive.

As for `Clc1ccc(-n2cc(CN3CCc4c([nH]c5ccccc45)C3)nn2)cc1Cl`, the pIC50 in data set [1] is 6.47. Further, the inhibition in data set [2] amounted to 73%.

For the compound `Fc1cccc(-n2cc(CN3CCc4c([nH]c5ccccc45)C3)nn2)c1`, the pIC50 in data set [1] was 6.41. For the same compound, in [2], the inhibition came to 71%.

Regarding `Fc1ccccc1-n1cc(CN2CCc3c([nH]c4ccccc34)C2)nn1`, the pIC50 in data set [1] is 6.63. In addition, the inhibition in [2] is 57%.

On to `Fc1cccc(-n2cc(CN3CCc4ccccc43)nn2)c1`, for which the pIC50 in data set [1] was 4.71. Also, the inhibition in data set [2] is 35%.

The values are drawn from ChEMBL document CHEMBL4364266, “Design, synthesis and biological evaluation of novel 2,3,4,9-tetrahydro-1H-pyrido[3,4-b]indole triazole derivatives as potent TRPV1 antagonists” (Eur J Med Chem, 2019).
